In series [1] the test system is Lower stem. Kind of series: Drug metabolism in adult Ricinus communis (castor bean) lower stem assessed as compound conversion to fipronil at 2 mM measured 48 to 72 hr post treatment by HPLC-MS method. The series is classed as ADME. The note with it: 2000 µM. In a few lines:
(§1)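 Adult castor bean plants. On each of two fully expanded leaves, 100 mm2 of the adaxial surface was abraded with a Celite slurry, rinsed and blotted dry. 200 μL of aqueous GTF in 0.1% Tween 80/10% acetone was applied per leaf; vehicle alone served as control. After 48 and 72 h, plants were cut into apical leaves, upper stem, lower stem and roots (three replicates). 2 g tissue was acetone-extracted with 15 min sonication. Fipronil was quantified by C18 HPLC (acetonitrile/water 50:50, 1.0 mL/min, 210 nm) against external calibration.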

The test system of series [2] is Apical leaf. Kind of series: Drug metabolism in adult Ricinus communis (castor bean) apical leaves assessed as compound conversion to fipronil at 2 mM measured 48 to 72 hr post treatment by HPLC-MS method. It counts as ADME. The note with it: 2000 µM. In a few lines: as §1
Series [3] concerns Root. As to the kind of experiment: Drug metabolism in adult Ricinus communis (castor bean) roots assessed as compound conversion to fipronil at 2 mM measured 48 to 72 hr post treatment. The series is classed as ADME. The note with it: 2000 µM. In a few lines:
as §1

For series [4], the system named is Phloem. Kind of series: Phloem mobility in Ricinus communis (castor bean) seedlings phloem sap assessed as drug level at 200 uM measured 3.5 hr post dose by DiBAC4 indicator based flow cytometry relative to untreated control. It counts as ADME.
Series [5] concerns Phloem. As to the kind of experiment: Phloem mobility in Ricinus communis (castor bean) seedlings phloem sap assessed as drug level at 200 uM measured 7 hr post dose by DiBAC4 indicator based flow cytometry relative to untreated control. The series is classed as ADME.
For series [6], the system named is Lower stem. As to the kind of experiment: Drug metabolism in adult Ricinus communis (castor bean) lower stem assessed as compound conversion to fipronil at 2 mM measured 48 to 72 hr post treatment. It counts as ADME. The note with it: 2000 µM. Summed up:
as §1

Series [7] has as its system Phloem. As to the kind of experiment: Phloem mobility in Ricinus communis (castor bean) seedlings phloem sap assessed as drug level at 200 uM measured 8 hr post dose by DiBAC4 indicator based flow cytometry. The series is classed as ADME. Summed up: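 Protoplasts from cotyledons were isolated by 4 h digestion at 28 °C in cellulase/pectinase with 0.6 M mannitol and MES pH 5.8. They were suspended in buffer with 200 μM compound, or none for control, and shaken at 28 °C for 8 h. Every 2 h, samples were stained with 2 μM DiBAC4(3) for 30 min. Fluorescence of 20000 viable cells was read by flow cytometry (ex 488/em 530 nm) and expressed relative to fresh cells; n = 3, Duncan's test.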

Series [8] has as its system Apical leaf. As to the kind of experiment: Drug metabolism in adult Ricinus communis (castor bean) apical leaves assessed as compound conversion to fipronil at 2 mM measured 48 to 72 hr post treatment. The note with it: 2000 µM. The series is classed as ADME. Summed up: as §1
The subject of series [9] is Root. As to the kind of experiment: Drug metabolism in adult Ricinus communis (castor bean) roots assessed as compound conversion to fipronil at 2 mM measured 48 to 72 hr post treatment by HPLC-MS method. It counts as ADME. The note with it: 2000 µM. Summed up:
as §1

The subject of series [10] is Upper stem. As to the kind of experiment: Drug metabolism in adult Ricinus communis (castor bean) upper stem assessed as compound conversion to fipronil at 2 mM measured 48 to 72 hr post treatment by HPLC-MS method. The note with it: 2000 µM. It counts as ADME. In a few lines: as §1
Series [11] deals with Phloem. Kind of series: Phloem mobility in Ricinus communis (castor bean) seedlings phloem sap assessed as drug level at 200 uM by HPLC-MS method. It counts as ADME. Summed up:
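Six-day castor bean seedlings, endosperm removed. After 1 h the hypocotyl was severed and phloem sap collected from the upper hypocotyl. Sap was analysed by C18 HPLC (acetonitrile/water 50:50, 1.0 mL/min, 210 nm, 25 °C) with external calibration; identity was confirmed by positive-ion APCI-MS.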

The test system of series [12] is Upper stem. Kind of series: Drug metabolism in adult Ricinus communis (castor bean) upper stem assessed as compound conversion to fipronil at 2 mM measured 48 to 72 hr post treatment. The series is classed as ADME. The note with it: 2000 µM. Summed up:
as §1

A further series relates to Plutella xylostella. Kind of series: Insecticidal activity against Plutella xylostella (diamondback moth) third-instar larvae measured 24 hr post dose by leaf disk dipping assay. The note with it: foliar. The series is classed as functional. Summed up:
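Third-instar larvae, leaf disk dip. Compounds were dissolved in acetone and suspended in water with 0.1% Tween 80. 5.5 cm leaf disks were dipped 30 s and air-dried 2 h, then 10 larvae were placed per dish. Control was 10% acetone/0.1% Tween 80. Incubation at 26 ± 2 °C, 70% RH, 16:8 h light/dark; five replicates. Mortality was scored at 24 h and LC50 derived with 95% confidence limits.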

≈ marks a conversion by molar mass, not a printed value.

Regarding `N#Cc1nn(-c2c(Cl)cc(C(F)(F)F)cc2Cl)c(NCc2cn([C@@H]3O[C@H](CO)[C@@H](O)[C@H](O)[C@H]3O)nn2)c1[S+]([O-])C(F)(F)F` (stereo not given in full), the Drug metabolism entry in the series with Lower stem [1], in the series on Apical leaf [2], with Root [3], in the series with Lower stem [6], in the series on Apical leaf [8] and in the series with Root [9] was “Active” throughout. The Drug metabolism result in the series with Upper stem [10] and in the series with Upper stem [12] was “Active” throughout. In addition, the “fold change (FC)” value in the series on Phloem [4] stood at 0.25; in the series with Phloem [5], 0.45. For the same compound, the Drug mobility result with Phloem [7] and in the series with Phloem [11] was “Active” throughout.

The compound `N#Cc1nn(-c2c(Cl)cc(C(F)(F)F)cc2Cl)c(N)c1[S+]([O-])C(F)(F)F` (stereo not given) [FIPRONIL] gave an LC50 in the series on Plutella xylostella of 21.4 µg/mL (≈ 48.9 µM). In addition, the Drug mobility result in the series on Phloem [7] and in the series on Phloem [11] was “Not Active” in each case.

The values are drawn from ChEMBL document CHEMBL3045249, “Synthesis of glucose-fipronil conjugate and its phloem mobility” (J Agric Food Chem, 2011).
